Active and inactive are the calls of the source. The rule behind the calls is not given here.
Columns and labels:
Jurkat = test: Inhibition of calcium release in Jurkat cells; assay type: functional, cell-based; settings: Homo sapiens
Procedure, shortened: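 Jurkat cells were washed, loaded with Fluo-3 (2 μM final), then held in HBSS with Ca/Mg, HEPES, probenecid and 1% FBS at pH 7.4, giving 3 × 10⁵ cells/mL final. Compound was added for 15 min at room temperature. Anti-CD3 (clone X35, 0.25 μg/mL final) was then added and fluorescence followed for 13 min. EC50 is the mean of ≥2 experiments in duplicate ± SD.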

[1] = target: Tyrosine-protein kinase Lck (Homo sapiens, UniProt P06239); test: Inhibitory activity against recombinant human p56 Lck tyrosine kinase
Chain of Tyrosine-protein kinase Lck (P06239 whole entry): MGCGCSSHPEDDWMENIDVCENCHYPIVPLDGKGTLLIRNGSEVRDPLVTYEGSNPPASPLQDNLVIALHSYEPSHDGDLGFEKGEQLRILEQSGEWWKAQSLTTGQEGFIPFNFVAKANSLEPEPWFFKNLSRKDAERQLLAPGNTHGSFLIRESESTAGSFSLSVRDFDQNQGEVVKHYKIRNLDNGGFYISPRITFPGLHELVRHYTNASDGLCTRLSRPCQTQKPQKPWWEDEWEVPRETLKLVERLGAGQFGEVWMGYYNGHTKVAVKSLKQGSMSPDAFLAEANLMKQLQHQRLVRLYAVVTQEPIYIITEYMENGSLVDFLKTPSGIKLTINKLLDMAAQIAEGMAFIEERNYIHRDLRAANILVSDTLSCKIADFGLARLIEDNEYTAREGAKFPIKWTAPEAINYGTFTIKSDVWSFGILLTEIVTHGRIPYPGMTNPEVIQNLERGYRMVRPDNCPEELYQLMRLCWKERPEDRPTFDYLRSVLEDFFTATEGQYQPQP

[2] = target: MAP kinase p38 (Homo sapiens) (UniProt O15264+Q15759+Q16539+P53778); test: Inhibition of Mitogen-activated protein kinase p38 - No inhibition at 10 ug/mL; assay type: protein assay
[3] = Inhibition of Extracellular signal-regulated kinase (Erk) - No inhibition at 100 ug/mL
[4] = target: cAMP-dependent protein kinase (PKA) (Homo sapiens) (UniProt P22694+P17612+P22612); test: Inhibition of Protein kinase A (PKA) - No inhibition at 500 uM; assay type: protein assay
[5] = target: Proto-oncogene tyrosine-protein kinase Src (Homo sapiens, UniProt P12931); test: Inhibition of c-SRC with 1 uM ATP
Chain of Proto-oncogene tyrosine-protein kinase Src (P12931 2-536 limits assumed): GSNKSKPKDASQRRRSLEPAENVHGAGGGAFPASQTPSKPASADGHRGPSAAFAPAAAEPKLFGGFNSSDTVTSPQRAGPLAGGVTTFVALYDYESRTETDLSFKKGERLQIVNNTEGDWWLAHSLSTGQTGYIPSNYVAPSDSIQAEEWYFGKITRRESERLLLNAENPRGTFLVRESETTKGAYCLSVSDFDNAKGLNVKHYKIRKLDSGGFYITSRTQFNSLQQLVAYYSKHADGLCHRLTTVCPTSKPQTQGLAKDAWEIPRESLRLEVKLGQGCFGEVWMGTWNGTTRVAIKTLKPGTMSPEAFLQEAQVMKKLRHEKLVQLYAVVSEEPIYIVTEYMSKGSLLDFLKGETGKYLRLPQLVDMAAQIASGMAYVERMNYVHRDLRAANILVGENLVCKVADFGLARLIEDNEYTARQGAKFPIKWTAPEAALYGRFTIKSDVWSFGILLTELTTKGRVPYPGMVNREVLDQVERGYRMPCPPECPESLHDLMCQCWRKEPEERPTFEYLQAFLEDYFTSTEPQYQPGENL
Procedure, shortened: (§1)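 Enzyme amount for each kinase chosen to give a linear response over the whole reaction period. Inhibition was read as IC50 or as the highest concentration tested.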

[6] = target: Epidermal growth factor receptor (Homo sapiens, UniProt P00533); test: Inhibition of Epidermal growth factor receptor
Chain of Epidermal growth factor receptor (P00533 whole entry): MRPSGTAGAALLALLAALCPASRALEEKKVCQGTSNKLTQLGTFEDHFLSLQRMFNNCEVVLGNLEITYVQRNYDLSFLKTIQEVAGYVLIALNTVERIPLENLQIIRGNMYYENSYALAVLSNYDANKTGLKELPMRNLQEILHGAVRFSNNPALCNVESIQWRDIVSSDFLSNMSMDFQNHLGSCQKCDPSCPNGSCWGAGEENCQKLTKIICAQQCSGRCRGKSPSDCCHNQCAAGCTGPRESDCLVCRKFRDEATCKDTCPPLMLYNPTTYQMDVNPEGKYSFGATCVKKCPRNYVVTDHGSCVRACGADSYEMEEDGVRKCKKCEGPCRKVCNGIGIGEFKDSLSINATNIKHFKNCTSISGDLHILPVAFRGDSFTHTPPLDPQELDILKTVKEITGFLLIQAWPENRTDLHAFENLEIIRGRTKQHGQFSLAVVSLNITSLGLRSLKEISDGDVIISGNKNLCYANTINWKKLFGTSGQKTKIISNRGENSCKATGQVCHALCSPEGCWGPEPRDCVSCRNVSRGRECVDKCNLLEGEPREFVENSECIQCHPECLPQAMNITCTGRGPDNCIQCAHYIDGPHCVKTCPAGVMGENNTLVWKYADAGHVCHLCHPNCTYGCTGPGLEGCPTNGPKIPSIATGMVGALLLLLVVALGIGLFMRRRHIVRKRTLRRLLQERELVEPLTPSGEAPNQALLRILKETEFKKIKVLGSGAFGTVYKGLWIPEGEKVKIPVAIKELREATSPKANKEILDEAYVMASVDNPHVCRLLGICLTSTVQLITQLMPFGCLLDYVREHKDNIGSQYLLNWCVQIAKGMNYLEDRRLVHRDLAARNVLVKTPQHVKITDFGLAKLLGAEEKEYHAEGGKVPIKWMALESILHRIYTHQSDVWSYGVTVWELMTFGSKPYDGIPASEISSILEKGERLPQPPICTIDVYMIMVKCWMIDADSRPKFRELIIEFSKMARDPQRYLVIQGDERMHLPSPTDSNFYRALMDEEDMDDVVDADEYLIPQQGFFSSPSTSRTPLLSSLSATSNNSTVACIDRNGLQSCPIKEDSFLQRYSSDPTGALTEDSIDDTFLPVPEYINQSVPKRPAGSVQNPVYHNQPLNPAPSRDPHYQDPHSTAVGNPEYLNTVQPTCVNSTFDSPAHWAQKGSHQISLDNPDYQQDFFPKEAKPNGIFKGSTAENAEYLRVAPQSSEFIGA

[7] = target: Tyrosine-protein kinase SYK (Homo sapiens, UniProt P43405); test: Inhibition of Syk tyrosine kinase; procedure, shortened: as §1
[8] = target: T1, Tyrosine-protein kinase ZAP-70 (Homo sapiens, UniProt P43403); test: Inhibition of Zeta-chain (TCR) associated protein kinase 70 kDa (ZAP70) with 1 uM ATP
T1 sequence (P43403 whole entry): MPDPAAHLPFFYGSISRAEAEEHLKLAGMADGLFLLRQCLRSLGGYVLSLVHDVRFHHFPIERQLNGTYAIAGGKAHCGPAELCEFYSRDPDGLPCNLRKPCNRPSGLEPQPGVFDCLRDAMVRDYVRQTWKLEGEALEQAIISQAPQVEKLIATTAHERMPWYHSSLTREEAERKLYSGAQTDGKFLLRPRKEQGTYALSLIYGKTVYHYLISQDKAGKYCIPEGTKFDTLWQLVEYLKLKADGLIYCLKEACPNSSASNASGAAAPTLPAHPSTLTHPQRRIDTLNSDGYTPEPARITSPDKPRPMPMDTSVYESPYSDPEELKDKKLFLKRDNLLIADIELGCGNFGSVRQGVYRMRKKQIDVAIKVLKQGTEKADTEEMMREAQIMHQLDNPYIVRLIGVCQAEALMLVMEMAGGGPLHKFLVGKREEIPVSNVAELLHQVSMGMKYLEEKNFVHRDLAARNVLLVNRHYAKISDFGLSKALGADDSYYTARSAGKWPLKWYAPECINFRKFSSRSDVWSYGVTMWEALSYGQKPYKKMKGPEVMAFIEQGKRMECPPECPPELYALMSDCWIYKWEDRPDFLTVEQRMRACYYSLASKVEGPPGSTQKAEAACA
Procedure, shortened: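 Radiometric kinase assay with enzyme amount set to give a linear response over the reaction period. ATP at 1 μM final with γ³³P-ATP at 20 Ci/mmol. Compounds from 5 mg/mL DMSO stock, final 200 to 1 μg/mL for IC50. Reactions started with enzyme, run 60 min at 30 °C, stopped with TCA/pyrophosphate, filter-harvested, and counted by scintillation.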

Compound	EC50 (Jurkat) [µM]	IC50 [1] [µM]	further results
Cc1cccc(C)c1Nc1nc2ccc3c(c2[nH]1)C(=O)NC(=O)C3(C)C	4.6	0.46	
Cc1[nH]c(=O)c2c(ccc3[nH]c(Nc4ccccc4Cl)nc32)c1C		0.15	
CC1(C)CNC(=O)c2c1ccc1nc(Nc3c(Cl)cccc3Cl)[nH]c21	5.2	1.1	
Cc1nc(O)c2c(ccc3[nH]c(Nc4c(Cl)cc(Cl)cc4Cl)nc32)c1C	0.42	0.018	
CC1(C)C(=O)NC(=O)c2c1ccc1[nH]c(Nc3c(Cl)c(Cl)cc(Cl)c3Cl)nc21		> 40	
CC1(C)C(=O)NC(=O)c2c1ccc1nc(Nc3ccc(Cl)cc3)[nH]c21		> 40	
O=C1NCCc2ccc3[nH]c(Nc4c(Cl)cccc4Cl)nc3c21	1.8	0.38	
CC1(C)C(=O)NC(=O)c2c1ccc1nc(Nc3c(Cl)cccc3Cl)[nH]c21	9.7	0.46	
Cn1c(Nc2c(Cl)cccc2Cl)nc2c3c(ccc21)C(C)(C)C(=O)NC3=O		2.5	
CC1(C)C(=O)NC(=O)c2c1ccc1[nH]c(Nc3c(Cl)cc(Cl)cc3Cl)nc21	4.3	0.73	
CN1C(=O)c2c(ccc3nc(Nc4c(Cl)cccc4Cl)[nH]c23)C(C)(C)C1=O		9.6	
CC1(C)C(=O)NC(=O)c2c1ccc1nc(Nc3c(Br)cc(Br)cc3Br)[nH]c21	7.3	0.6	

Continued, in another order:

EC50 (Jurkat) [µM]	IC50 [1] [µM]	Compound	further results
	9.6	CC1(C)C(=O)NC(=O)c2c1ccc1[nH]c(Cc3c(Cl)cccc3Cl)nc21	
	> 40	CC1(C)CNCc2c1ccc1[nH]c(Nc3c(Cl)cccc3Cl)nc21	
	> 40	CCc1cccc(CC)c1Nc1nc2ccc3c(c2[nH]1)C(=O)NC(=O)C3(C)C	
0.19		Cc1nc(O)c2c(ccc3[nH]c(Nc4c(Cl)cccc4Cl)nc32)c1C	NI [2]: inactive; NI [3]: inactive; NI [4]: inactive
2.9	0.77	Cc1cccc(Cl)c1Nc1nc2c3c(ccc2[nH]1)C(C)(C)C(=O)NC3=O	
	2.5	CN(c1nc2c3c(ccc2[nH]1)C(C)(C)C(=O)NC3=O)c1c(Cl)cccc1Cl	
0.34	0.027	Cc1cccc(Cl)c1Nc1nc2c(ccc3c(C)c(C)nc(O)c32)[nH]1	
	5.1	CC(C)CC1(C)C(=O)NC(=O)c2c1ccc1nc(Nc3c(Cl)cccc3Cl)[nH]c21 (stereo not drawn)	
	5.9	CCC1(CC)C(=O)NC(=O)c2c1ccc1[nH]c(Nc3c(Cl)cccc3Cl)nc21	
	> 40	CC1(C)C(=O)NC(=O)c2c1ccc1nc(Nc3ccccc3Cl)[nH]c21	
0.61	0.025	Cc1nc(O)c2c(ccc3[nH]c(Nc4c(Br)cc(Br)cc4Br)nc32)c1C	
	> 40	CC1(C)C(=O)NC(=O)c2c1ccc1nc(Nc3ccc(Cl)cc3Cl)[nH]c21	
	0.026	Cc1[nH]c(=O)c2c(ccc3nc(Nc4c(Cl)cccc4Cl)[nH]c32)c1C	IC50 [5]: 0.012 µM; IC50 [6]: 100 µM; IC50 [7]: > 100 µM; IC50 [8]: 80 µM
	11	CC1(C)C(=O)NC(=O)c2c1ccc1[nH]c(Nc3c(F)cccc3F)nc21	
